Laboratory results reported in publication PMC3048920 (Clinical cancer research : an official journal of the …, 2011).

Assays:
NSCLC = test: Tumor response in NSCLC patients, correlated with tumor genotype; type: in vivo, human
Procedure, shortened: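 NSCLC patients treated with oral once-daily test compound had tumors assessed by RECIST v1.0 at baseline, every two cycles and at end of treatment. Response was related to genotype. Archived tumor, or a fresh baseline biopsy where feasible, was tested for EGFR and KRAS mutations and EGFR/HER2 copy number by site laboratories, Pfizer or Genzyme.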

[1] = system: patients with advanced solid malignancies; test: Phase I dose escalation: dose-limiting toxicities and maximum tolerated dose; type: in vivo; conditions: for Even ts, n/N: DLT events, cycle 1
[2] = system: Ki67 and pERK1/2 (pMAPK) in skin biopsies; test: Skin biopsy pharmacodynamic biomarkers by immunohistochemistry; type: in vivo, human; conditions: with increased dose, Cmax, AUCtau and Ctrough; baseline vs cycle 1 day 14; P < 0.05
[3] = system: advanced malignant solid tumors; test: Tumor response; type: in vivo, human
[4] = system: patients with advanced solid malignancies; test: Treatment-related adverse events and laboratory abnormalities; type: in vivo; conditions: Schedule A (n = 111); treatment-related, all cycles
[5] = EGFR Exon 19 deletion, 17 patients
[6] = EGFR Exon 19 deletion/T790M, 4 patients
[7] = EGFR Exon 20 insertion, 6 patients (one not evaluable)
[8] = EGFR mutation unknown, 12 patients (one not evaluable)
[9] = EGFR wild type, 12 patients (one not evaluable)

In the case of `COc1cc2ncnc(Nc3ccc(F)c(Cl)c3)c2cc1NC(=O)/C=C/CN1CCCCC1` [PF299804], the “objective response to treatment” value (NSCLC; 4 patients with exon 19 deletions and documented T790M) is reported as “None”, the “Treatment Outcome, PD (patients)” value (NSCLC; [5]) is reported as 7 and the “Treatment Outcome, PR (patients)” value (NSCLC; [5]) is reported as 2. The “Treatment Outcome, SD (patients)” value (NSCLC; [5]) was 8, the “Treatment Outcome, PD (patients)” value (NSCLC; [6]) was “SD:2; PD:2” and the “Treatment Outcome, SD (patients)” value (NSCLC; [6]) was “SD:2; PD:2”. For the same compound, the “Treatment Outcome, PD (patients)” value (NSCLC; [7]) was 2, the “Treatment Outcome, PR (patients)” value (NSCLC; [7]) was 1 and the “Treatment Outcome, SD (patients)” value (NSCLC; [7]) was 2. The “Treatment Outcome, PD (patients)” value (NSCLC; EGFR L858R, 4 patients) was 1, the “Treatment Outcome, SD (patients)” value (NSCLC; EGFR L858R, 4 patients) was 3 and the “Treatment Outcome, PD (patients)” value (NSCLC; EGFR mutant, Other, 2 patients) was “SD: 1; PD:1”. The “Treatment Outcome, SD (patients)” value (NSCLC; EGFR mutant, Other, 2 patients) was “SD: 1; PD:1”, the “Treatment Outcome, IND (patients)” value (NSCLC; [8]) was 1 and the “Treatment Outcome, PD (patients)” value (NSCLC; [8]) was 2. The “Treatment Outcome, PR (patients)” value (NSCLC; [8]) was 1, the “Treatment Outcome, SD (patients)” value (NSCLC; [8]) was 7 and the “Treatment Outcome, IND (patients)” value (NSCLC; [9]) was 1. For the same compound, the “Treatment Outcome, PD (patients)” value (NSCLC; [9]) was 5, the “Treatment Outcome, SD (patients)” value (NSCLC; [9]) was 5 and the “Treatment Outcome, SD (patients)” value (NSCLC; HER2 amplified, 2 patients) was “SD:2”. The “additional patients with stable disease (SD) of ≥6 weeks duration” value (NSCLC; NSCLC patients) was 28 patients, the “total number of DLTs, share of treated patients” value ([1]; 45 mg including loading-dose cohort, four of 71 treated patients) was 6% and the “total number of DLTs, share of treated patients” value ([1]; 45 mg, two of 52 treated patients) was 4%. The “Even ts, n/N” value ([1]; Schedule A, 0.5 mg/day) was 0/3, the “Even ts, n/N” value ([1]; Schedule A, 1 mg/day) was 0/3 and the “Even ts, n/N” value ([1]; Schedule A, 2 mg/day) was 0/3. For the same compound, the “Even ts, n/N” value ([1]; Schedule A, 4 mg/day) was 0/5, the “Even ts, n/N” value ([1]; Schedule A, 8 mg/day) was 0/3 and the “Even ts, n/N” value ([1]; Schedule A, 16 mg/day) was 0/4. The “Even ts, n/N” value ([1]; Schedule A, 30 mg/day) was 1/13, the “Even ts, n/N” value ([1]; Schedule A, 45 mg/day (loading dose)) was 2/19 and the “Even ts, n/N” value ([1]; Schedule A, 45 mg/day) was 2/52. The “Even ts, n/N” value ([1]; Schedule A, 60 mg/day) was 3/6, the “Even ts, n/N” value ([1]; Schedule B, 60 mg/day) was 1/10 and the “maximum tolerated dose (MTD)” value ([1]; continuous once-daily dosing) was 45 mg/day. For the same compound, the “levels of pMAPK in skin biopsy” value [2] was “significantly decreased”, the complete responses ([3]; 110 patients with at least one response evaluation) was “No complete responses” and the “patients with PR” value ([3]; four of 110 evaluated patients, all NSCLC) was 3.6%. For the same compound, the “patients with stable disease as best response” value ([3]; over all treatment cohorts, 110 evaluated) was 44 patients, the “Anorexia, Grade 1, n (%)” value [4] was 12 (10.8) n (%) and the “Anorexia, Grade 2, n (%)” value [4] was 9 (8.1) n (%). For the same compound, the “Anorexia, Grade 3, n (%)” value [4] was 2 (1.8) n (%), the “Anorexia, Total, n (%)” value [4] was 23 (20.7) n (%) and the “Dermatitis acneiform, Grade 1, n (%)” value [4] was 11 (9.9) n (%). For the same compound, the “Dermatitis acneiform, Grade 2, n (%)” value [4] was 3 (2.7) n (%), the “Dermatitis acneiform, Grade 3, n (%)” value [4] was 6 (5.4) n (%) and the “Dermatitis acneiform, Total, n (%)” value [4] was 20 (18.0) n (%). The “Diarrhea, Grade 1, n (%)” value [4] was 43 (38.7) n (%), the “Diarrhea, Grade 2, n (%)” value [4] was 20 (18.0) n (%) and the “Diarrhea, Grade 3, n (%)” value [4] was 11 (9.9) n (%). The “Diarrhea, Total, n (%)” value [4] was 74 (66.7) n (%), the “Dry skin, Grade 1, n (%)” value [4] was 29 (26.1) n (%) and the “Dry skin, Grade 2, n (%)” value [4] was 1 (0.9) n (%). For the same compound, the “Dry skin, Grade 3, n (%)” value [4] was 0 n (%), the “Dry skin, Total, n (%)” value [4] was 30 (27.0) n (%) and the “Fatigue, Grade 1, n (%)” value [4] was 20 (18.0) n (%). For the same compound, the “Fatigue, Grade 2, n (%)” value [4] was 15 (13.5) n (%), the “Fatigue, Grade 3, n (%)” value [4] was 3 (2.7) n (%) and the “Fatigue, Total, n (%)” value [4] was 38 (34.2) n (%). The “Nausea, Grade 1, n (%)” value [4] was 28 (25.2) n (%), the “Nausea, Grade 2, n (%)” value [4] was 7 (6.3) n (%) and the “Nausea, Grade 3, n (%)” value [4] was 1 (0.9) n (%). For the same compound, the “Nausea, Total, n (%)” value [4] was 36 (32.4) n (%), the “Rash, Grade 1, n (%)” value [4] was 30 (27.0) n (%) and the “Rash, Grade 2, n (%)” value [4] was 16 (14.4) n (%). For the same compound, the “Rash, Grade 3, n (%)” value [4] was 4 (3.6) n (%), the “Rash, Total, n (%)” value [4] was 50 (45.0) n (%) and the “Stomatitis, Grade 1, n (%)” value [4] was 17 (15.3) n (%). The “Stomatitis, Grade 2, n (%)” value [4] was 9 (8.1) n (%), the “Stomatitis, Grade 3, n (%)” value [4] was 4 (3.6) n (%) and the “Stomatitis, Total, n (%)” value [4] was 30 (27.0) n (%).
